Key:
[1] = Renal toxicity in C57BL/6 mouse assessed effect on Fasn gene expression in kidney at 9.14 umol/kg, ip administered once daily for 7 days by Trizol reagent based RT-qPCR analysis; assay type: organism-based; settings: in vivo, 168 h
Method in brief: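 Male C57BL/6 mice (n=5) were dosed once daily for 7 days i.p. with parent drug at […], equimolar prodrug, or vehicle. The vehicle was 1:1:8 Kolliphor:NMP:water. Target gene expression was compared between groups per tissue by 2-tailed unpaired t test.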

[2] = biological target: T1, Fatty-acid amide hydrolase 2 (Homo sapiens, UniProt Q6GMR7); assay: Substrate activity at FAAH2 in human brain S9 fraction assessed as bezafibrate level at 100 uM measured after 15 mins by LC-MS/MS analysis; assay type: ADME, subcellular; settings: s9, 0.25 h
T1 sequence (Q6GMR7 whole entry): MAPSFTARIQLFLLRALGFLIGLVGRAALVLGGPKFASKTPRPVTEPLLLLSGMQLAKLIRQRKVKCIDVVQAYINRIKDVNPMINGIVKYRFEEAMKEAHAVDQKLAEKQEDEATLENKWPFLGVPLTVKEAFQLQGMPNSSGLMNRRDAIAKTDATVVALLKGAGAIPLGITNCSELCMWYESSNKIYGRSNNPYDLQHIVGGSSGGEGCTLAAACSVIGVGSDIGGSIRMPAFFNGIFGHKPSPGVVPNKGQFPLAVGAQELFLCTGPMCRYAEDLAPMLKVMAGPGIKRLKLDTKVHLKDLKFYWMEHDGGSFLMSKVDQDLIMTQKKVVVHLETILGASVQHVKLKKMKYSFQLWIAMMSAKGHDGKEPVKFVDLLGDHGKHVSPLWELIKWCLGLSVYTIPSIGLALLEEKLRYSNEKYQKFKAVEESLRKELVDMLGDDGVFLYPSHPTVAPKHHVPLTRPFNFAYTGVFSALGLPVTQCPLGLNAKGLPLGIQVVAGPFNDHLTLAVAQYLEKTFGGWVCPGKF
Method in brief: (§1)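 Human brain S9 at 1 mg/mL, with or without […] PF-3845, was prewarmed 5 min at 37 °C. It was incubated 15 min at 37 °C with 100 µM prodrug (final), then quenched with MeCN/DMF containing d₆-sobetirome. Parent acid was measured by LC-MS/MS. FAAH-dependent level = untreated sample (n=3) minus mean PF-3845 samples (n>2).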

[3] = AUC (0.5 to 6 hrs) in C57BL/6 mouse serum assessed as bezafibrate level at 9.14 umol/kg, ip by LC-MS/MS analysis; assay type: ADME, organism-based; set-up: dose 9.14 umol/kg, time upper 6 hr, time lower 0.5 hr, route intraperitoneal; settings: in vivo
Method in brief: (§2)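 Male wild-type C57BL/6 mice (8−10 weeks, n=3 per time point) received parent drug or equimolar prodrug at […] i.p. in DMSO. Brain and serum were collected at 0.5, 2 and 6 h. Parent acid was quantified by LC-MS/MS against vehicle-tissue standard curves with d₆-sobetirome internal standard. AUC0.5–6 h was computed from the time course; mean ± SEM.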

[4] = Brain to serum concentration ratio, Kp of the compound in C57BL/6 mouse assessed as bezafibrate level at 9.14 umol/kg, ip by LC-MS/MS analysis; assay type: ADME, organism-based
Method in brief: (§3)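 Brain-to-serum ratio Kp was calculated from brain and serum parent-drug AUC0.5–6 h (ng/g*h). These AUCs came from male C57BL/6 mice (n=3 per time point) given parent drug or equimolar prodrug at […] i.p. in DMSO, sampled at 0.5, 2 and 6 h. Parent acid was quantified by LC-MS/MS with d₆-sobetirome internal standard.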

[5] = Prodrug conversion in C57BL/6 mouse brain assessed as bezafibrate level at 9.14 umol/kg, ip measured after 1 hr in presence of FAAH inhibitor PF-3845 by LC-MS/MS analysis; assay type: ADME, organism-based; settings: in vivo
Method in brief: (§4)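 Male C57BL/6 mice (n=3) received PF-3845 at 1 mg/kg i.p., then prodrug at […] i.p. 1 h later; comparators received prodrug alone. Vehicle was DMSO. Whole brain was taken 1 h after prodrug and homogenized in water with d₆-sobetirome internal standard. It was extracted with EtOAc/MeCN and parent acid was measured by LC-MS/MS; mean ± SEM, 2-tailed unpaired t test.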

[6] = Prodrug conversion in C57BL/6 mouse brain assessed as 4-chlorobenzoate formation at 9.14 umol/kg, ip measured up to 6 hrs by LC-MS/MS analysis; assay type: ADME, organism-based; settings: in vivo, BLD = below limit of detection
Method in brief: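 Male C57BL/6 mice (n=3) received prodrug at […] i.p. in DMSO. Brain was collected at 0.5, 2 and 6 h. The 4-chlorobenzoate cleavage product was sought by LC-MS/MS against a vehicle-brain standard curve with d₆-sobetirome internal standard; the limit was LoQ.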

[7] = AUC (0.5 to 6 hrs) in C57BL/6 mouse brain assessed as bezafibrate level at 9.14 umol/kg, ip by LC-MS/MS analysis; assay type: ADME, organism-based; set-up: time 0.5-6 hr, dose 9.14 umol/kg, route intraperitoneal; settings: in vivo; method in brief: as §2
[8] = Prodrug conversion in C57BL/6 mouse brain assessed as 2-(3-chloro-4-((3-((7-propyl-3-(trifluoromethyl)-benzo[d]isoxazol-6-yl)oxy)propyl)thio)phenyl)acetic acid level at 9.14 umol/kg, ip measured after 1 hr in presence of FAAH inhibitor PF-3845 by LC-MS/MS analysis; assay type: ADME, organism-based; settings: in vivo; method in brief: as §4
[9] = AUC (0.5 to 6 hrs) in C57BL/6 mouse serum assessed as 2-(3-chloro-4-((3-((7-propyl-3-(trifluoromethyl)-benzo[d]isoxazol-6-yl)oxy)propyl)thio)phenyl)acetic acid level at 9.14 umol/kg, ip by LC-MS/MS analysis; assay type: ADME, organism-based; set-up: dose 9.14 umol/kg, time 0.5-6 hr, route intraperitoneal; settings: in vivo; method in brief: as §2
[10] = Brain to serum concentration ratio, Kp of the compound in C57BL/6 mouse assessed as 2-(3-chloro-4-((3-((7-propyl-3-(trifluoromethyl)-benzo[d]isoxazol-6-yl)oxy)propyl)thio)phenyl)acetic acid level at 9.14 umol/kg, ip by LC-MS/MS analysis; assay type: ADME, organism-based; method in brief: as §3
[11] = AUC (0.5 to 6 hrs) in C57BL/6 mouse brain assessed as 2-(3-chloro-4-((3-((7-propyl-3-(trifluoromethyl)-benzo[d]isoxazol-6-yl)oxy)propyl)thio)phenyl)acetic acid level at 9.14 umol/kg, ip by LC-MS/MS analysis; assay type: ADME, organism-based; set-up: time upper 6 hr, dose 9.14 umol/kg, time lower 0.5 hr, route intraperitoneal; settings: in vivo; method in brief: as §2
[12] = biological target: T2, Fatty-acid amide hydrolase 1 (Homo sapiens, UniProt O00519); assay: Substrate activity at FAAH1 in human brain S9 fraction assessed as 2-(3-chloro-4-((3-((7-propyl-3-(trifluoromethyl)-benzo[d]isoxazol-6-yl)oxy)propyl)thio)phenyl)acetic acid level at 100 uM measured after 15 mins by LC-MS/MS analysis; assay type: ADME, subcellular; settings: s9, 0.25 h; method in brief: as §1
T2 sequence (O00519 whole entry): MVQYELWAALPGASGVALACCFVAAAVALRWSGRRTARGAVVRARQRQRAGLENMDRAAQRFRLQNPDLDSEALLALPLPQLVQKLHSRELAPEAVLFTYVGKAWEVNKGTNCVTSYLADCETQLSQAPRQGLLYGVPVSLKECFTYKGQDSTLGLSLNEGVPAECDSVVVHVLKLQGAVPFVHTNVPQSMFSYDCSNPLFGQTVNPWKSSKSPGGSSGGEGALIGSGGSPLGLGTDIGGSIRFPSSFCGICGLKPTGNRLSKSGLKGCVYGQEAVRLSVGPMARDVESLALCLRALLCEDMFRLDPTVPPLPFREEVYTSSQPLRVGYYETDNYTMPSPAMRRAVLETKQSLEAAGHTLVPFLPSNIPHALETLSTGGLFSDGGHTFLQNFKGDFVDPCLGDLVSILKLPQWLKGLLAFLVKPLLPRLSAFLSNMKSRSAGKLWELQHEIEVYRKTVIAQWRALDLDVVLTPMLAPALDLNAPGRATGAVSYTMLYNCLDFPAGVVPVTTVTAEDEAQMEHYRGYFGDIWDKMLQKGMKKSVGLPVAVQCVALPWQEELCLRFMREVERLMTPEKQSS

Row | Structure (SMILES) | Drug metabolism [1] | Drug metabolism [2] | AUC [3] | Kp [4] | Drug metabolism [5] | Drug metabolism [6] | AUC [7] | Drug metabolism [8] | AUC [9] | Kp [10] | AUC [11] | Drug metabolism [12]
1 | CNC(=O)C(C)(C)Oc1ccc(CCNC(=O)c2ccc(Cl)cc2)cc1 | Metabolite_Detected | Metabolite_Detected | 470.6 ng·h/g | 0.06 | Metabolite_Notdetected | Bld | 26.3 ng·h/g | – | – | – | – | –
2 | CCCc1c(OCCCSc2ccc(CC(=O)NC)cc2Cl)ccc2c(C(F)(F)F)noc12 | – | – | – | – | – | – | – | Metabolite_Notdetected | 276.5 ng·h/g | 0.05 | 12.64 ng·h/g | Metabolite_Notdetected
